Bioassay records deposited in PubChem by several laboratories.
NR2E3 ag-1: agonists of human NR2E3 nuclear receptor | 360,000 compounds, 0.35% hits | inhibition of corepressor binding, % at 3.98 µM | CHO-S Gal4-NCOR/VP16-NR2E3 two-hybrid, luciferase | Q9Y5X4;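 active means inhibition above the mean of all tested compounds plus 3 SD, cut at about 70% in these data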;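 further: 0% = DMSO with NR2E3 transfected cells and 100% = cells lacking NR2E3 construct; higher means lower luciferase signal from less NR2E3 corepressor binding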
PG9 binder: small molecules binding HIV-1 gp120 antibody PG9 | TR-FRET gp120-PG9 antibody binding | inhibition, % at 6.7 µM | 360,000 compounds, 0.43% hits | AID 624416; in the data active means inhibition above about 8.5%
PKA-R1A act: activates the PKA-R1A holoenzyme complex; PKA-R1A dissociation, Cy5-IP20 fluorescence polarization; scaled: DMSO 0%, 113 µM cGMP 100%; 340,000 compounds, 0.083% hits; activation, % at 11.4 µM; P00514+P68181;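 active means percent activation above the mean of all tested compounds plus 3 SD, cut at about 19% in these data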;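 further: higher means more PKAc released from R1A so a rise in polarization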
NR2E3 ag-2: activates human photoreceptor nuclear receptor NR2E3; Q9Y5X4; GST-NR2E3/biotin-RetCOR TR-FRET, 1536-well; inhibition of corepressor binding, % at 4.78 µM; 320,000 compounds, 0.12% hits;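 active means percent inhibition above the cutoff of mean plus 3 SD of all tested compounds, set per screening campaign, cut at about 20% in these data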;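 further: 0% = DMSO wells and 100% = biotin wells as full block of FRET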
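System: GST-NR2E3 and biotin-RetCOR proteins; probe or stimulus: 7 nM biotin-RetCOR; doses: compound at 4.8 µM, single dose; schedule: Compound–protein incubation for 5 h at 4 °C; detection: time-resolved FRET; read-out: percent inhibition; controls: biotin wells as high control, 0.6% DMSO wells as low control; format: 1536-well plates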
Rev-erbA mod: modulates human Rev-erb alpha binding to DNA; P20393; Rev-erbα–FITC-DNA binding, fluorescence polarization, 90 min; activity, % at 10 µM; 370,000 compounds, 0.79% hits;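 active means activity above about 14%, limit read from the data; passing the limit was not always enough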;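 further: 0% = DMSO wells with 35 nM protein and 100% = DMSO wells with 750 nM protein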
Target sequence (P20393 whole entry, looked up): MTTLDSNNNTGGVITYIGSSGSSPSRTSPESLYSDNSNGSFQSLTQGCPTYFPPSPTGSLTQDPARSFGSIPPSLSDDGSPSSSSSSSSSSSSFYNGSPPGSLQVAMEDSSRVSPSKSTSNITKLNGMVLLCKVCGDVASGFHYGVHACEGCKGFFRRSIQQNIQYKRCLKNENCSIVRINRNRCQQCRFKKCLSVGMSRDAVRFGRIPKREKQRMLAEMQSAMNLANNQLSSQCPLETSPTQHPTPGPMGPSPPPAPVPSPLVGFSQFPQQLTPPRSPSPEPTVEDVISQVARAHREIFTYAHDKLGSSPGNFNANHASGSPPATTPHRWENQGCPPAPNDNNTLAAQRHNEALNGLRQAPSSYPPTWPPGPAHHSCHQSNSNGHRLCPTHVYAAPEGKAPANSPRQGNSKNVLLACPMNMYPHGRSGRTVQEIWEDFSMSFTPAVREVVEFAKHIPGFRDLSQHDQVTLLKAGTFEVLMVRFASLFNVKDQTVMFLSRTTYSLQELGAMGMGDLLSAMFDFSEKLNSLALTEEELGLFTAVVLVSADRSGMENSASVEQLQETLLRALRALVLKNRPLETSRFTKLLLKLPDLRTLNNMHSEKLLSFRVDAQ
PKA-R2B activ: activates the human PKA-R2B holoenzyme complex; activation, % at 11.4 µM; 340,000 compounds, 0.079% hits; AID 504700; PKA-R2B holoenzyme dissociation, Cy5-IP20 fluorescence polarization; R2B truncated from residue 108, S112A mutant; 0% DMSO only, 100% 113 µM cGMP; P22694+P31323;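 active means activation above a cutoff set at the mean over all compounds plus 3 SD, cut at about 18% in these data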;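 further: higher means more holoenzyme dissociation and a rise in polarization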
NR2E3 ag conf: confirmation of human NR2E3 agonists. shares compounds with NR2E3 ag-1. CHO-S mammalian two-hybrid NR2E3-NCOR, luciferase luminescence. inhibition, % at 3.98 µM. 2,300 compounds, 51% hits. AID 624378;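 active means average inhibition above a cutoff equal to the mean inhibition of all tested compounds plus one SD, cut at about 70% in these data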;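 further: 0% = DMSO in NR2E3 cells and 100% = DMSO in cells lacking NR2E3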
VP16 counter: counter-screen for NR2E3 agonists: GAL4-VP16 reporter inhibitors | shares compounds with NR2E3 ag-1 | CHO-S GAL4-VP16 luciferase reporter, luminescence | inhibition, % at 3.98 µM | 2,300 compounds, 29% hits | AID 624379;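 active means mean inhibition above a cutoff equal to the average over all tested compounds plus one standard deviation, cut at about 70% in these data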;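 further: luciferase from a UAS reporter driven by GAL4-VP16 transactivation; 0% = DMSO with VP16-transfected cells and 100% = DMSO with cells lacking VP16; higher means less reporter light so more repression of VP16 activity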
Active calls of the source: *; x = not tested or not shown. In the library only some 1.6% were active in any assay of this set; here they are far more common.

SMILES	NR2E3 ag-1	PG9 binder	PKA-R1A act	NR2E3 ag-2	Rev-erbA mod	PKA-R2B activ	NR2E3 ag conf	VP16 counter
COc1ccc(/C(O)=C2/C(=O)C(=O)N(CCN(C)C)C2c2cccnc2)cc1OC (configuration not stated)	24	-1	-8	6	4	-12	x	x
N#CC(=C(O)CN1CCN(c2ccccc2F)CC1)c1nc(-c2ccccc2)cs1	57	0	-3	x	5	-5	37	43
COc1ccc(CC(=O)Nc2cccc(S(=O)(=O)N3CCCCCC3)c2)cc1OC	80*	1	-6	-3	0	-5	90*	77*
CCCCOc1ccc(S(=O)(=O)Nc2ccc(NC(C)=O)cc2)cc1	70*	-1	5	-1	0	-6	27	47
CC(=O)c1ccc(OCC(=O)NC(=O)NC2CCCCC2)cc1	61	1	0	1	-6	7	22	55
COc1ccc(CCNc2ccc(N3C(=O)CC(C)C3=O)cc2[N+](=O)[O-])cc1OC (configuration not stated)	75*	2	-2	2	7	-4	57	73*
O=C(CNC(=O)c1ccc(Br)cc1)c1ccccc1	-136	0	3	0	-2	7	x	x
CC(=O)c1c(C)[nH]c(C(=O)OCc2cccc(C)c2)c1C	48	0	3	2	-3	-15	28	1
COc1ccc([C@@]23CCN=C2c2[nH]c4ccccc4c2CCN3)c(N)c1	x	x	x	x	-5	x	x	x
NC(=O)CC(NC(=O)c1ccc(Br)cc1)c1ccc(N2CCCCCC2)c([N+](=O)[O-])c1 (configuration not stated)	48	-1	0	0	9	-8	17	27
CC(Sc1nc2ccccc2c(=O)n1C)C(=O)N(C)C1CCCCC1 (configuration not stated)	95*	-2	-4	1	-6	2	92*	76*
O=C1c2cccc3cccc(c23)C(=O)N1CC1CCN(CC(O)COc2ccc3ccccc3c2)CC1 (configuration not stated)	51	1	-7	-8	11	-19	17	18
NC(=S)NN=C1c2ccccc2-c2ccccc21	72*	-3	7	4	7	-5	-4	-11
Cc1cc(N2CCOCC2)nc(NCc2ccccc2)n1	53	0	6	3	4	-22	53	60
O=C(NC(=S)N1CCN(c2nc(-c3ccccc3)cs2)CC1)c1cncc(Br)c1	62	4	-3	0	2	3	40	39
COCCN1Cc2cc(C(=O)OC)c3c(c2C1=O)c1cc(F)ccc1n3S(=O)(=O)c1ccc(C)cc1	x	0	x	x	0	x	x	x
O=[N+]([O-])c1ccc(-c2nc3ccc([N+](=O)[O-])cc3[nH]2)cc1	-89	-1	-8	3	-3	-2	x	x
Nc1nc(-c2ccccn2)nc(N)c1Cc1c(F)cccc1Cl	86*	-2	-4	-2	1	10	98*	23
Nc1nonc1C(=O)NCCNCc1cc(Br)ccc1OCc1ccccc1F	51	-2	-5	3	-1	-8	60	50
Cc1cc(C)c(S(=O)(=O)/N=C2/C=C(Sc3ncn[nH]3)C(=O)c3ccccc32)cc1C	102*	0	4	9	10	7	49	-12
O=C(CSc1nnc(-c2ccccc2)n1-c1ccccc1)NN=C/C=C\c1ccccc1[N+](=O)[O-]	x	x	x	x	-6	x	x	x
C=CCN(CC#CC(=C)C)CC1CC1	x	x	x	x	7	x	x	x
c1ccc(-c2nc(N3CCCCCC3)c3ccccc3n2)nc1	109*	3	-1	-1	-3	-2	100*	73*
Cc1cnc(NC(=O)CN2CCN(c3ccccn3)CC2)s1	64	0	8	0	0	5	94*	16
CC[n+]1c(/C=C2\Sc3ccccc3N2C)ccc2cccc(C)c21	86*	-16	-2	x	x	10	100*	81*
SMILES	NR2E3 ag-1	PG9 binder	PKA-R1A act	NR2E3 ag-2	Rev-erbA mod	PKA-R2B activ	NR2E3 ag conf	VP16 counter
COC(=O)N/N=C/c1cn(CCOc2ccc(OC)cc2)c2ccccc12	-17	-2	2	-1	-4	-1	x	x
CC1(C)C2CC=C(/C=N/NC(=S)Nc3cccnc3)C1C2 (configuration not stated)	-11	0	-8	6	0	3	x	x
Cc1cc(C)n2nc(SCC(=O)N(C)c3c(N)n(Cc4ccccc4)c(=O)[nH]c3=O)nc2n1	-2	x	-5	0	x	-2	x	x
CCOC(=O)c1cccc(NC(=O)CN(C)S(=O)(=O)c2cc(OC)ccc2OC)c1	x	x	x	x	3	x	x	x
COCCN1Cc2cc(C(=O)OC)c3c(c2C1=O)c1cc(F)ccc1n3C(=O)c1ccccc1	x	-1	x	x	-1	x	x	x
CC(Nc1ncnc2ccccc12)c1ccccc1 (configuration not stated)	75*	-1	2	6	6	0	96*	91*
CCN1/C(=C/c2sc(-c3ccccc3C)c[n+]2C)Sc2ccccc21	90*	0	-3	x	-1	-11	99*	85*
NC(=O)[C@@H]1CCCN1C(=O)[C@@H](Cc1ccccc1)NC(=O)[C@H]1O[C@@H](n2ccc(=O)[nH]c2=O)[C@H](O)[C@@H]1O	x	0	x	x	-1	x	x	x
COc1cc(NC(=O)CCNC(=O)Cn2cnc3ccccc3c2=O)cc(OC)c1OC	-25	2	-7	-2	-2	-7	x	x
CC(c1ccccc1)c1nnc(N)s1 (configuration not stated)	59	2	-9	3	5	-11	10	9
O=C(Nc1ccc(Oc2ccccc2)cc1)c1csc([C@H]2C[C@H](O)[C@@H](CO)O2)n1	48	0	x	x	8	x	78*	61
COc1ccc(C(=O)Nc2ccc3oc(-c4cccc(F)c4)nc3c2)cc1OC	2	2	-10	2	7	-5	x	x
COc1cccc(COc2cc3ccccc3nc2C)c1	73*	2	0	1	-5	-10	94*	76*
Cc1cc(C(=O)C(C)OC(=O)c2ccc(NC(=O)CC#N)cc2)c(C)n1-c1ccccc1 (configuration not stated)	50	1	8	2	5	-10	-17	-9
COc1ccc(CNC(=O)O[C@H]2CC[C@@]34CCCN3C(=O)CCC[C@H]4C2)cc1	x	x	x	x	-4	x	x	x
COC(=O)[C@H](CC(C)C)N(CCc1cn(Cc2ccc(C)cc2)nn1)S(=O)(=O)c1ccc(F)cc1Br	x	x	x	x	-1	x	x	x
